How the values were obtained:
Assay type in all cases: functional
[1] = system: Mycobacterium tuberculosis; test: Antitubercular activity against PAS/INH/EMB/RMP-resistant Mycobacterium tuberculosis Spec.210 assessed as fractional inhibitory concentration index in presence of 1/2 x MIC rifampicin incubated for 14 days by MABA method; details: time 14 day
How it was run: (§1)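 Interaction analysis in Middlebrook 7H9 with 10% OADC. Combination MICs came from mixing the derivative (1 to 1/32 MIC) with the reference drug at 1/2 MIC, and the reverse, after 14 days at 37 °C with McFarland 1 inoculum. FICI was calculated from the combination MIC values and the MICs alone.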

[2] = system: Mycobacterium tuberculosis; test: Antitubercular activity against PAS/INH/EMB/RMP-resistant Mycobacterium tuberculosis Spec.210 assessed as fractional inhibitory concentration index in presence of 1/2 x MIC isoniazid incubated for 14 days by MABA method; details: time 14 day; how it was run: as §1
[3] = system: Mycobacterium tuberculosis; test: Antitubercular activity against PAS/INH/EMB/RMP-resistant Mycobacterium tuberculosis Spec.210 assessed as reduction in bacterial growth incubated for 14 days in presence of 1/2 x MIC rifampicin by MABA method; details: Mycobacterium tuberculosis, 210, 336 h; time 14 day
How it was run: (§2)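 Checkerboard-style combination in Middlebrook 7H9 broth with 10% OADC. The test derivative was varied from 1 to 1/32 of its MIC, and the reference drug was fixed at 1/2 its own MIC. Single-agent MICs were determined first by MABA. Samples of 4 ml received inoculum at 1 McFarland and were incubated 14 days at 37 °C. The endpoint was the lowest derivative concentration that inhibited growth.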

[4] = system: Mycobacterium tuberculosis; test: Antitubercular activity against PAS/INH/EMB/RMP-resistant Mycobacterium tuberculosis Spec.210 assessed as reduction in bacterial growth incubated for 14 days in presence of 1/2 x MIC isoniazid by MABA method; details: Mycobacterium tuberculosis, 210, 336 h; time 14 day; how it was run: as §2
[5] = system: Mycobacterium tuberculosis; test: Antitubercular activity against PAS/INH/EMB/RMP-resistant Mycobacterium tuberculosis Spec.210 assessed as rifampicin MIC incubated for 14 days in presence of rifampicin by MABA method; details: Mycobacterium tuberculosis, 210, 336 h; time 14 day
How it was run: (§3)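 Combination assay in Middlebrook 7H9 broth with 10% OADC. The reference drug (INH, RMP, SM or EMB) was varied from 1 to 1/32 of its MIC, and the test derivative was fixed at 1/2 its own MIC. Single-agent MICs were determined first by MABA. Inoculum was 1 McFarland, with 14 days of incubation at 37 °C. The endpoint was the lowest reference-drug concentration that inhibited growth.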

[6] = system: Mycobacterium tuberculosis; test: Antitubercular activity against PAS/INH/EMB/RMP-resistant Mycobacterium tuberculosis Spec.210 assessed as isoniazid MIC incubated for 14 days in presence of isoniazid by MABA method; details: Mycobacterium tuberculosis, 210, 336 h; time 14 day
How it was run: (§4)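 In Middlebrook 7H9 with 10% OADC, the reference drug (INH, RMP, SM or EMB) at 1 to 1/32 of its MIC alone was mixed with the test derivative fixed at 1/2 its MIC. 4 ml samples were inoculated with McFarland 1 suspension and incubated 14 days at 37 °C. MIC is the lowest drug concentration in combination that inhibited growth.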

[7] = system: Mycobacterium tuberculosis; test: Antitubercular activity against INH-resistant Mycobacterium tuberculosis Spec.800 assessed as isoniazid MIC incubated for 14 days in presence of isoniazid by MABA method; details: Mycobacterium tuberculosis, 800, 336 h; time 14 day; how it was run: as §4
[8] = system: Mycobacterium tuberculosis; test: Antitubercular activity against INH-resistant Mycobacterium tuberculosis Spec.800 assessed as streptomycin MIC incubated for 14 days in presence of streptomycin by MABA method; details: Mycobacterium tuberculosis, 800, 336 h; time 14 day; how it was run: as §4
[9] = system: Mycobacterium tuberculosis; test: Potency index, Ratio of isoniazid MIC to test compound MIC for antitubercular activity against PAS/INH/EMB/RMP-resistant Mycobacterium tuberculosis Spec.210 assessed as inhibition of microbial growth incubated for 1 week by MABA method; details: time 1 weeks
[10] = system: Mycobacterium tuberculosis; test: Potentiation of rifampcin-induced antimycobacterial activity against INH-resistant Mycobacterium tuberculosis Spec.800 harboring InhA promoter mutation assessed as fold decrease in rifampicin MIC at 1/2X MIC incubated for 14 days in presence of rifampicin by MABA method; details: time 14 day; how it was run: as §3
[11] = system: Mycobacterium tuberculosis; test: Potentiation of ethambutol-induced antimycobacterial activity against INH-resistant Mycobacterium tuberculosis Spec.800 harboring InhA promoter mutation assessed as fold decrease in ethambutol MIC at 1/2X MIC incubated for 14 days in presence of ethambutol by MABA method; details: time 14 day; how it was run: as §3
[12] = system: Mycobacterium tuberculosis; test: Potentiation of isoniazid-induced antimycobacterial activity against INH-resistant Mycobacterium tuberculosis Spec.800 harboring InhA promoter mutation assessed as fold decrease in isoniazid MIC at 1/2X MIC incubated for 14 days in presence of isoniazid by MABA method; details: time 14 day; how it was run: as §3

Row | Structure (SMILES) | fractional inhibitory concentration index (FICI) [1] | fractional inhibitory concentration index (FICI) [2] | MIC [3] [µg/mL] | MIC [4] [µg/mL] | MIC [5] [µg/mL] | MIC [6] [µg/mL] | MIC [7] [µg/mL] | MIC [8] [µg/mL] | Ratio [9] | fold change (FC) [10] | fold change (FC) [11] | fold change (FC) [12]
1 | COc1ccc(-n2nnnc2Nc2cccc(Br)c2)cc1 | 0.5 | 1.125 | 0.5 | 0.25 | 8 | 16 | 1 | 0.5 | 8 | <=4 | <=4 | <=4
2 | COc1ccc(-n2nnnc2Nc2ccc(Br)cc2)cc1 | 0.75 | 0.625 | 1 | 0.25 | 8 | 8 | 0.5 | 0.25 | 8 | – | – | –

From ChEMBL document CHEMBL4680121, “Development of (4-methoxyphenyl)-1H-tetrazol-5-amine regioisomers as a new class of selective antitubercular agents” (Eur J Med Chem, 2020)
